Consider one molecule from ChEMBL document CHEMBL3414437, “Synthesis of CDDO-amino acid-nitric oxide donor trihybrids as potential antitumor agents against both drug-sensitive and drug-resistant colon cancer” (J Med Chem, 2015).

For orientation: mortality means the percentage killed.

SMILES strings stand for the structures. Active and inactive are the calls of the source. No cut-off for these calls is given here.

Data set [1] has as its system HCT-8. Nature of the data set: Antiproliferative activity against 5-FU resistant human HCT8 cells assessed as inhibition of cell proliferation at 0.25 uM after 24 hrs by MTT assay. Type of data set: functional, cell-based. A general note: Tetrazolium assays rely on reduction of a dye to a coloured formazan, in cell work by metabolically active cells.
The test system of data set [2] is HCT-8. Nature of the data set: Antiproliferative activity against 5-FU resistant human HCT8 cells assessed as inhibition of cell proliferation at 0.25 uM dosed 1 hr after NO scavenger carboxy-PTIO treatment and measured after 24 hrs by MTT assay. Type of data set: functional.
For data set [3], the system named is HCT-8. Nature of the data set: Inhibition of ERK protein phosphorylation in human HCT8 cells at 0.25 to 1 uM incubated for 24 hrs by Western blotting method. Type of data set: cell-based. An outline of the steps: (§1)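 Cells (1 x 10^6) grown 24 h in 6 cm dishes, then exposed in duplicate for 24 h to 0.25, 0.5 or 1 µM compound, with or without PTIO. Lysates (20 µg/lane) were run on 7.5% SDS-PAGE, blotted to PVDF and blocked in 5% milk. HRP secondaries with ECL detection; bands quantified by densitometry against β-actin or GAPDH. Three separate experiments, mean ± SD.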

For data set [4], the system named is HCT-8. Kind of data set: Inhibition of MRP1 protein expression in FU-resistant human HCT8 cells at 0.25 to 1 uM incubated for 24 hrs by Western blotting method. Type of data set: functional, cell-based. The essentials: as §1
A general note: In western blotting, separated proteins are transferred to a membrane and probed.

Data set [5] is described as follows: Toxicity in male ICR mouse assessed as mouse mortality at 2.38 x 10^3 umol/kg administered as single dose via oral gavage measured up to 14 days post treatment. Type of data set: organism-based. The settings on record: in vivo. An outline of the steps:
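Female or male adult ICR mice, 10 per sex group, were randomised and given a single oral gavage dose of 2,000 mg/kg in cremophor-EL/DMSO/PBS (1:1:8). Total mortality was recorded over days 1–14, and body weight on days 0, 7 and 14 as mean ± SD.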

The subject of a further data set is Mus musculus. Nature of the data set: Toxicity in nude BALB/c mouse xenografted with FU-resistant human HCT8 cells assessed as abnormal weight changes in liver at 17.8 to 35.7 umol/kg administered as via oral gavage daily for 21 days. Type of data set: organism-based, HCT-8. The settings on record: in vivo, 504 h. The essentials:
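Male BALB/c nude mice aged 6-8 weeks, implanted s.c. in the right flank with HCT-8/5-FU cells (2 × 10^6). Once tumors reached 180-200 mm3 (days 9-11), randomized to daily gavage for 21 days in cremophor-EL/DMSO/PBS (1:1:8), 0.2 mL. At the end, liver, kidney, lung and heart checked for size, colour and weight. n = 8 per group.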
In general terms: Xenograft models place foreign cells or tissue in a host animal.

`CC1(C)CC[C@]2(C(=O)NCC(=O)OCC#CCOc3no[n+]([O-])c3S(=O)(=O)c3ccccc3)CC[C@]3(C)[C@H](C(=O)C=C4[C@@]5(C)C=C(C#N)C(=O)C(C)(C)[C@@H]5CC[C@]43C)[C@@H]2C1`: the outcome in the data set with HCT-8 [1] was Active. Also, in the data set with HCT-8 [2], the inhibition result was “inactive”. Also, the inhibition entry in the data set with HCT-8 [3] and in the data set on HCT-8 [4] was “Dose-dependent effect” in each case. For the same molecule, the mortality at 336 h in data set [5] turned out to be 0%. The Activity entry with Mus musculus was “Non-toxic”.
